Laboratory results as given in ChEMBL document CHEMBL4477211, “Synthesis and Investigation of Tetrahydro-β-carboline Derivatives as Inhibitors of the Breast Cancer Resistance Protein (ABCG2)” (J Med Chem, 2016).

What was measured:
[1] = molecular target: ATP-dependent translocase ABCB1 (Homo sapiens, UniProt P08183); experiment: Inhibition of ABCB1 in human A2780/ADR cells assessed as reduction in calcein AM efflux pre-incubated for 30 mins before calcein AM addition and measured for 60 mins by microplate reader analysis relative to control; assay type: cell-based
Sequence of ATP-dependent translocase ABCB1 (P08183 whole entry): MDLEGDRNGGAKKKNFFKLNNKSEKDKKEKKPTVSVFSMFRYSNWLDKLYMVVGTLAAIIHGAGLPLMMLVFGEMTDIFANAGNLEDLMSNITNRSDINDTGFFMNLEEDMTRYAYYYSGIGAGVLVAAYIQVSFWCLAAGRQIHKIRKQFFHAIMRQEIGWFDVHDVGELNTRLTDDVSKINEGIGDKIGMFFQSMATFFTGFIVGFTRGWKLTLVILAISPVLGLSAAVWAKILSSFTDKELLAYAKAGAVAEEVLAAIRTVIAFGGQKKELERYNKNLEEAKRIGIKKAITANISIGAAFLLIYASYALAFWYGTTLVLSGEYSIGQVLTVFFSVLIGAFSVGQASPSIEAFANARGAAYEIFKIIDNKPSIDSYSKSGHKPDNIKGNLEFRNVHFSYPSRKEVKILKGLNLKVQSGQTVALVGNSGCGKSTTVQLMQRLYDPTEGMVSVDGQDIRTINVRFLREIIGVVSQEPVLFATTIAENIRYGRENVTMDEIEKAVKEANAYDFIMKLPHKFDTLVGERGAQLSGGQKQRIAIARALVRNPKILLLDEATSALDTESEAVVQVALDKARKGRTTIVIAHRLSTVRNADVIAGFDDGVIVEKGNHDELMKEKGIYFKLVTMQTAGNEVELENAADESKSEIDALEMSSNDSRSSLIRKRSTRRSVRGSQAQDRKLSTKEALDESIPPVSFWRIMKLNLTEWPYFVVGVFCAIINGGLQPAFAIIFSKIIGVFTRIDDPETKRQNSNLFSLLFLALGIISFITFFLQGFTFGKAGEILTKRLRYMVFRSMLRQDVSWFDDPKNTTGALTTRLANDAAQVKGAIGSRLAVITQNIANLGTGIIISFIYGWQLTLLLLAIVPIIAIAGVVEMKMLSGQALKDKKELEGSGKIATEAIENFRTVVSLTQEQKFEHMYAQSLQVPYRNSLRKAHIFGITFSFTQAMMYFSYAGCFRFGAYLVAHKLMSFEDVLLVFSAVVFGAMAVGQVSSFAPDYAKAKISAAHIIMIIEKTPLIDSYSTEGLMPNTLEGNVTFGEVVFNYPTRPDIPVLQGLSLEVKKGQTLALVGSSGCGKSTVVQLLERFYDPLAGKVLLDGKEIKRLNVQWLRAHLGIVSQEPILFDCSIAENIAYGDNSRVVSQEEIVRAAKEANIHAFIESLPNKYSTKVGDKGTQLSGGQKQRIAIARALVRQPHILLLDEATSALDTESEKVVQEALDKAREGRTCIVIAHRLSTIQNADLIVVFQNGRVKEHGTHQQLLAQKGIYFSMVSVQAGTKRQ

[2] = molecular target: T1, Broad substrate specificity ATP-binding cassette transporter ABCG2 (Homo sapiens, UniProt Q9UNQ0); experiment: Inhibition of human ABCG2 expressed in MDCK2 cells assessed as reduction in Hoechst 33342 efflux pre-incubated for 30 mins before Hoechst 33342 addition and measured for 120 mins by microplate reader analysis; assay type: cell-based
T1 sequence (Q9UNQ0 whole entry): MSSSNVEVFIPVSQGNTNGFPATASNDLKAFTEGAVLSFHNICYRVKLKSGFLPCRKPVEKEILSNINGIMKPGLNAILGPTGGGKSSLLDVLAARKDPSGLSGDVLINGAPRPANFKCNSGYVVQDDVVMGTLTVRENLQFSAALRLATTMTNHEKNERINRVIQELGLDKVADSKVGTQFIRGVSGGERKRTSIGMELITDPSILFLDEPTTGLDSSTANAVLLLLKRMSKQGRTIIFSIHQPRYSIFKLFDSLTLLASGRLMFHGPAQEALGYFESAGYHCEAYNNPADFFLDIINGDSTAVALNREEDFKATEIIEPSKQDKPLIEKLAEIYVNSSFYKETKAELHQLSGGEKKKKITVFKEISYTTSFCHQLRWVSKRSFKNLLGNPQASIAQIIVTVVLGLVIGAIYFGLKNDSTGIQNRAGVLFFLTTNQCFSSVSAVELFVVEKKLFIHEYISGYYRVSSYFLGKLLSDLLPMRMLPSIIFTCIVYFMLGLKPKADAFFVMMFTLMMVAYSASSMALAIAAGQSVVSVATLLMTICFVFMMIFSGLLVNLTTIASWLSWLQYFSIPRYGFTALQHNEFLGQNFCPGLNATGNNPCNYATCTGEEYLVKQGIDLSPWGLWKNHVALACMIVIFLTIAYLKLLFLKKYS
Summary of the method: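 Compound dilutions up to 10 µM (from 10 mM DMSO stocks) pre-incubated 30 min at 37 °C. Hoechst 33342 then added from 6 µM solution. Fluorescence (ex 355/em 460 nm) read each 60 s over 120 min.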

ABCB1 = ABCB1 (Homo sapiens, UniProt P08183); experiment: Inhibition of ABCB1 in human A2780/ADR cells assessed as reduction in calcein AM efflux at 10 uM pre-incubated for 30 mins before calcein AM addition and measured for 60 mins by microplate reader analysis relative to control; assay type: cell-based; details: probe calcein AM
Sequence of ABCB1 (P08183 whole entry): as the sequence (P08183 whole entry) above
Summary of the method: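 Compound at 10 µM pre-incubated 30 min at 37 °C. Calcein AM added from 3.125 µM solution. Fluorescence (ex 485/em 520 nm) read every 60 s for 60 min.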

[3] = Solubility in pH 7.4 Krebs-HEPES buffer at 10 uM after 2 hrs by UV-visible spectrophotometric analysis; assay type: physicochemical; details: pH 7.4, 2 h
Summary of the method: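 10 µM test solutions prepared from DMSO stocks as for the Hoechst 33342 assay, in Krebs-HEPES pH 7.4. Absorbance at an absorption peak maximum recorded every 120 s for 2 h at room temperature by UV/visible spectrophotometer.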

[4] = molecular target: T1, Broad substrate specificity ATP-binding cassette transporter ABCG2; experiment: Inhibition of human ABCG2 expressed in MDCK2 cells assessed as reduction in pheophorbide A efflux pre-incubated for 30 mins before pheophorbide A addition and measured for 120 mins by flow cytometry
[5] = Cytotoxicity against wild-type MDCK2 cells assessed as reduction in cell viability after 72 hrs by MTT assay; assay type: cell-based, Canis lupus familiaris; details: dog, wild-type MDCK2 (MDCK-II) cells
Summary of the method: (§1)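 MDCK II cells retrovirally transfected with human ABCG2-GFP cDNA, and wild-type MDCK II, in DMEM with 10% FBS. Seeded at 3 x 10^3 cells/well and attached 6 h at 37 °C, 5% CO2. Compounds up to 100 µM for 72 h. Controls were 10% DMSO and medium. MTT (5 mg/ml) added for 1 h, read at 570 nm minus 690 nm. Data normalised; GI50 from variable-slope sigmoidal fit.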

[6] = Cytotoxicity against MDCK2 cells expressing human ABCG2 assessed as reduction in cell viability after 72 hrs by MTT assay; assay type: ADME, cell-based, Canis lupus familiaris; details: dog, MDCK2 (MDCK-II) cells expressing human ABCG2; summary of the method: as §1
[7] = molecular target: T1, Broad substrate specificity ATP-binding cassette transporter ABCG2; experiment: Inhibition of human ABCG2 expressed in baculovirus infected Sf9 cell membrane assessed as inhibition of vanadate sensitive ATPase activity at 1 uM after 20 mins by colorimetric method; details: sf9, 20 min
[8] = molecular target: T1, Broad substrate specificity ATP-binding cassette transporter ABCG2; experiment: Inhibition of human ABCG2 expressed in baculovirus infected Sf9 cell membrane assessed as inhibition of vanadate sensitive quercetin-stimulated ATPase activity after 20 mins by colorimetric method
Summary of the method: (§2)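 Cholesterol-loaded membranes from Sf9 cells infected with baculovirus carrying human wild-type ABCG2; 10 µg protein per reaction. Buffer: 40 mM MOPS-Tris pH 7.0, 50 mM KCl, 2 mM DTT, 0.5 mM EGTA-Tris, 5 mM azide, 1 mM ouabain. Started with 3.3 mM MgATP, 20 min at 37 °C, stopped with SDS. Pi measured by molybdate/ascorbate colour at 880 nm against K2HPO4 standard.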

[9] = molecular target: T1, Broad substrate specificity ATP-binding cassette transporter ABCG2; experiment: Inhibition of human ABCG2 expressed in baculovirus infected Sf9 cell membrane assessed as inhibition of vanadate sensitive basal ATPase activity after 20 mins by colorimetric method; summary of the method: as §2
[10] = molecular target: T1, Broad substrate specificity ATP-binding cassette transporter ABCG2; experiment: Reversal of human ABCG2-mediated resistance to SN-38 in human ABCG2 expressed MDCK2 cells assessed as reduction in SN-38 GI50 after 72 hrs by MTT assay
ABCG2 = molecular target: T2, ABCG2 (Homo sapiens, UniProt Q9UNQ0); experiment: Ratio of IC50 for human ABCG2 expressed in baculovirus infected Sf9 cell membrane assessed as inhibition of vanadate sensitive quercetin-stimulated ATPase activity to IC50 for human ABCG2 expressed in baculovirus infected Sf9 cell membrane assessed as inhibition of vanadate sensitive basal ATPase activity; details: read-out: Ratio IC50
T2 sequence (Q9UNQ0 whole entry): T1 sequence (Q9UNQ0 whole entry)

Row | SMILES | IC50 [1] [nM] | IC50 ([2]; read-out: IC50) [nM] | inhibition at 1 h, 10 µM (ABCB1) [%] | other results
1 | COc1ccc(C2c3[nH]c4ccccc4c3CCN2C(=O)c2ccccc2)cc1OC (stereo not drawn) | 7330 | 3620 | > 25 | 
2 | Clc1ccc(C2c3[nH]c4ccccc4c3CCN2Cc2ccccc2)cc1Cl (stereo not drawn) |  | > 10000 | < 25 | solubility [3]: Soluble
3 | O=C(c1ccc(Cl)cc1)N1CCc2c([nH]c3ccccc23)C1c1ccc(F)c(F)c1 (stereo not drawn) | 23400 | 1260 | > 25 | 
4 | COc1ccc(C(=O)N2CCc3c([nH]c4ccccc34)C2c2ccc(F)c(F)c2)cc1 (stereo not drawn) | 8240 | 805 | > 25 | 
5 | O=C(c1ccccc1)N1CCc2c([nH]c3ccccc23)C1c1ccc(F)c(F)c1 (stereo not drawn) | 8760 | 1100 | > 25 | IC50 ([4]; read-out: IC50): 1800 nM
6 | COc1ccc(C(=O)N2CCc3c([nH]c4ccccc34)C2c2cccc(Cl)c2)cc1 (stereo not drawn) | 19200 | 883 | > 25 | 
7 | O=C(c1cccc2ccccc12)N1CCc2c([nH]c3ccccc23)C1c1ccc(Cl)c(Cl)c1 (stereo not drawn) |  | 1320 | < 25 | 
8 | O=C(c1ccccc1)N1CCc2c([nH]c3ccccc23)C1c1ccccc1F (stereo not drawn) | 11300 | 4490 | > 25 | 
9 | O=C(c1ccc(Cl)cc1)N1CCc2c([nH]c3ccccc23)C1c1ccc(Cl)c(Cl)c1 (stereo not drawn) |  | 1030 | < 25 | 
10 | c1ccc(C2NCCc3c2[nH]c2ccccc32)cc1 (stereo not drawn) |  |  | < 25 | IC50 [4]: Not Active; IC50 [2]: Not Active
11 | COc1ccc(C(=O)N2CCc3c([nH]c4ccccc34)C2c2ccccc2)cc1 (stereo not drawn) | 9550 | 1750 | > 25 | 
12 | c1ccc(CN2CCc3c([nH]c4ccccc34)C2c2ccccc2)cc1 (stereo not drawn) |  | > 10000 | < 25 | solubility [3]: Soluble
13 | O=C(c1ccc(Cl)cc1)N1CCc2c([nH]c3ccccc23)C1c1ccc(Br)cc1 (stereo not drawn) |  | 1780 | < 25 | 
14 | O=C(c1ccccc1)N1CCc2c([nH]c3ccccc23)C1c1cccc(Cl)c1 (stereo not drawn) | 22500 | 869 | > 25 | IC50 ([4]; read-out: IC50): 811 nM
15 | COc1ccc2c(c1)[nH]c1c(C)nccc12 [HARMINE] |  |  |  | GI50 at 72 h [5]: 2300 nM; GI50 at 72 h [6]: 2420 nM; inhibition (INH) [7]: Not Active
16 | O=C(c1ccccc1)N1CCc2c([nH]c3ccccc23)C1c1ccccc1 (stereo not drawn) | 7940 | 2780 | > 25 | IC50 [8]: 2020 nM; GI50 at 72 h [5]: 12400 nM; IC50 [9]: 196 nM; Activity [10]: Dose-dependent effect; GI50 at 72 h [6]: 12900 nM; selectivity ratio (ABCG2): 10.3; inhibition (INH) [7]: Active; solubility [3]: Soluble
17 | Cc1ccc(C2c3[nH]c4ccccc4c3CCN2C(=O)c2ccccc2)cc1 (stereo not drawn) |  | 1430 | < 25 | 
18 | CC(C)CC1c2[nH]c3ccccc3c2CCN1C(=O)c1ccccc1 (stereo not drawn) | 12900 | 2330 | > 25 | 
19 | CCn1c2c(c3ccccc31)CCN(C(=O)c1ccccc1)C2c1ccccc1 (stereo not drawn) | 9230 | 10400 | > 25 | solubility [3]: Soluble
20 | CCn1c2c(c3ccccc31)CCN(C(=O)c1cccc(OC)c1)C2c1ccc(Cl)c(Cl)c1 (stereo not drawn) |  | > 10000 | < 25 | solubility [3]: Soluble
21 | COc1ccc(C(=O)N2CCc3c([nH]c4ccccc34)C2c2ccc(C(F)(F)F)cc2)cc1 (stereo not drawn) |  | 1230 | < 25 | solubility [3]: Soluble
22 | COc1ccc(C2c3[nH]c4ccccc4c3CCN2C(=O)c2ccccc2)cc1 (stereo not drawn) | 12000 | 2210 | > 25 | 
23 | COc1cccc(C2NCCc3c2[nH]c2ccccc32)c1 (stereo not drawn) |  |  | < 25 | IC50 [4]: Not Active; IC50 [2]: Not Active
24 | N#Cc1cccc(C2c3[nH]c4ccccc4c3CCN2C(=O)c2ccccc2)c1 (stereo not drawn) | 6550 | 2000 | > 25 | 
25 | O=C(c1ccccc1)N1CCc2c([nH]c3ccccc23)C1c1ccc(F)cc1 (stereo not drawn) | 13400 | 1890 | > 25 | 
26 | COc1ccc(C(=O)N2CCc3c([nH]c4ccccc34)C2c2cccc(OC)c2)cc1 (stereo not drawn) | 3380 | 1450 | > 25 | 
27 | COc1cccc(C2c3[nH]c4ccccc4c3CCN2C(=O)c2ccccc2)c1 (stereo not drawn) | 6220 | 1920 | > 25 | 
28 | COc1ccc(C(=O)N2CCc3c([nH]c4ccccc34)C2c2ccc(F)c(F)c2)cc1OC (stereo not drawn) | 2860 | 1100 | > 25 | 
29 | CC(=O)Nc1ccc(C2c3[nH]c4ccccc4c3CCN2C(=O)c2ccccc2)cc1 (stereo not drawn) | 7400 | 7820 | > 25 | solubility [3]: Soluble
30 | COc1ccc(C(=O)N2CCc3c([nH]c4ccccc34)C2c2ccc(Cl)c(Cl)c2)cc1OC (stereo not drawn) | 14300 | 698 | > 25 | 
